In ChEMBL document CHEMBL5244249, “Discovery of tofacitinib derivatives as orally active antitumor agents based on the scaffold hybridization strategy” (Eur J Med Chem, 2020):
Active and inactive are the calls of the source. The calls are words filed in the database; no cut-off is given here.

What was measured:
[1] = test system: HGC-27; test: Antiproliferative activity against human HGC-27 cells assessed as inhibition of cell growth incubated for 72 hrs by MTT assay; assay type: functional, cell-based; details: HGC-27, 72 h
How it was run: (§1)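 Antiproliferative screen in gastric cancer lines MGC-803, HGC-27 and BGC-823 by MTT assay; IC50 reported as mean ± SD.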

[2] = test system: MGC-803; test: Induction of mitochondrial dysfunction in human MGC-803 cells assessed as downregulation of procaspase-9 expression at 5 to 10 uM incubated for 24 hrs by Western blot analysis; assay type: functional, cell-based; details: dose 5-10 µM
How it was run: (§2)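 Western blot of caspase 9, 3, 7, PARP and γH2A.X in MGC-803 lysates after 24 h exposure to 5, 7.5 or 10 μM; band quantitation; mean ± SD from three independent experiments.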

[3] = Toxicity in SCID mouse xenografted with human MGC-803 cells assessed as effect on lung at 12.5 to 25 mg/kg, IG administered for 21 days by H&E staining based histopathological analysis; assay type: organism-based; details: in vivo, po, 504 h, dose 12.5-25 mg/kg, time 21 day
How it was run: (§3)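 SCID mice bearing subcutaneous MGC-803 xenografts (right side) dosed with 12.5 or 25 mg/kg over 21 days, 0.5% CMC-Na vehicle as control; body weight and tumor size monitored periodically; major organs examined histopathologically at end; means ± SD.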

[4] = test system: MGC-803; test: Antiproliferative activity against human MGC-803 cells assessed as decrease in cell viability at 10 uM preincubated with SP600125 for 4 hrs followed by compound addition and measured after 24 hrs by MTT assay; assay type: functional, cell-based
How it was run: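 MGC-803 cells pre-incubated 4 h with SB203580 (4 μM) or SP600125 (20 μM), then exposed to 10 μM test compound for 24 h; viability by MTT, expressed as percent of control. Mean ± SD, three independent experiments.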

[5] = test system: MGC-803; test: Induction of apoptosis in human MGC-803 cells assessed as nuclear fragmentation at 5 to 10 uM incubated for 24 hrs by Hoechst 33342 staining based fluorescence microscopic analysis; assay type: functional, cell-based; details: dose 5-10 µM
How it was run: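 MGC-803 cells treated at 0, 5, 7.5 and 10 μM; cell morphology and nuclear morphology (fragmentation, condensation) examined by staining and imaging; three independent experiments, mean ± SD.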

[6] = test system: MGC-803; test: Induction of apoptosis in human MGC-803 cells assessed as early apoptotic cells at 10 uM incubated for 48 hrs by Annexin V-FITC/PI staining based flow cytometric analysis (reference value: 2.5 %); assay type: functional
[7] = test system: MGC-803; test: Induction of apoptosis in human MGC-803 cells assessed as early apoptotic cells at 5 uM incubated for 48 hrs by Annexin V-FITC/PI staining based flow cytometric analysis (reference value: 2.5 %); assay type: functional
[8] = test system: MGC-803; test: Induction of mitochondrial dysfunction in human MGC-803 cells assessed as upregulation of cleaved caspase-7 expression at 5 to 10 uM incubated for 24 hrs by Western blot analysis; assay type: functional, cell-based; details: dose 5-10 µM; how it was run: as §2
[9] = test system: MGC-803; test: Induction of mitochondrial dysfunction in human MGC-803 cells assessed as upregulation of cleaved PARP expression at 5 to 10 uM incubated for 24 hrs by Western blot analysis; assay type: functional, cell-based; details: dose 5-10 µM; how it was run: as §2
[10] = test system: MGC-803; test: Induction of apoptosis in human MGC-803 cells assessed as necrotic cells at 10 uM incubated for 48 hrs by Annexin V-FITC/PI staining based flow cytometric analysis (reference value: 0.3 %); assay type: functional
[11] = test system: MGC-803; test: Induction of apoptosis in human MGC-803 cells assessed as decrease in Bcl-2 protein expression at 5 to 10 uM incubated for 24 hrs by Western blot analysis; assay type: functional, cell-based; details: dose 5-10 µM
How it was run: (§4)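 After 24 h exposure of MGC-803 cells, Bcl-2, Mcl-1, Bax and cytochrome c release assessed by Western blot with band quantitation; mean ± SD from three independent experiments.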

[12] = test system: MGC-803; test: Antiproliferative activity against human MGC-803 cells assessed as inhibition of cell growth incubated for 72 hrs by MTT assay; assay type: functional, cell-based; details: MGC-803, 72 h; how it was run: as §1
[13] = test system: MGC-803; test: Induction of mitochondrial dysfunction in human MGC-803 cells assessed as upregulation of cleaved caspase-3 expression at 5 to 10 uM incubated for 24 hrs by Western blot analysis; assay type: functional, cell-based; details: dose 5-10 µM; how it was run: as §2
[14] = test system: MGC-803; test: Inhibition of colony formation in human MGC-803 cells at 3 uM incubated for 9 days by crystal violet staining based analysis relative to control; assay type: functional; details: MGC-803, 216 h, time 9 day
How it was run: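 Clonogenic assay: MGC-803 cells grown 9 days with 0, 1, 2 or 3 μM; colonies counted and inhibition rate calculated against untreated control; mean ± SD of three independent experiments.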

[15] = test system: MGC-803; test: Induction of apoptosis in human MGC-803 cells assessed as viable cells at 7.5 uM incubated for 24 hrs by Annexin V-FITC/PI staining based flow cytometric analysis (reference value: 90.3 %); assay type: functional; details: read-out: Activity
[16] = test system: MGC-803; test: Cell cycle arrest in human MGC-803 cells assessed as G2/M phase cells at 7.5 uM incubated for 24 hrs by RNase/PI staining based flow cytometric analysis (reference value: 15.11%); assay type: functional
[17] = test system: MGC-803; test: Antitumor activity against human MGC-803 cells xenografted in SCID mouse assessed as decrease in average tumor weight at 12.5 mg/kg, IG administered for 21 days relative to control; assay type: functional; design: scale not given: the % may be the effect or the level left; details: time 21 day
How it was run: (§5)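 MGC-803 cells implanted subcutaneously on the right side of SCID mice; dosed at 12.5 or 25 mg/kg in 0.5% CMC-Na (vehicle control) for 21 days. Body weight and tumor size recorded periodically; tumors excised and weighed at end. Means ± SD.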

[18] = test system: MGC-803; test: Antitumor activity against human MGC-803 cells xenografted in SCID mouse assessed as decrease in average tumor volume at 12.5 to 25 mg/kg, IG administered for 21 days; assay type: functional, organism-based; details: dose 12.5-25 mg/kg, time 21.0 day; how it was run: as §5
[19] = Activation of MAPK pathway in human MGC-803 cells assessed as change in ERK1/2 total expression at 5 to 10 uM incubated for 24 hrs by Western blot analysis; assay type: cell-based; details: dose 5-10 µM
[20] = Toxicity in SCID mouse xenografted with human MGC-803 cells assessed as effect on general health at 12.5 to 25 mg/kg, IG administered for 21 days; assay type: organism-based; details: in vivo, po, 504 h, dose 12.5-25 mg/kg, time 21 day; how it was run: as §3
[21] = test system: MGC-803; test: Induction of apoptosis in human MGC-803 cells assessed as activation of cytochrome C release from mitochondria to cytoplasm incubated for 24 hrs by Western blot analysis; assay type: functional, cell-based; details: dose 5-10 µM; how it was run: as §4
[22] = Toxicity in SCID mouse xenografted with human MGC-803 cells assessed as effect on spleen at 12.5 to 25 mg/kg, IG administered for 21 days by H&E staining based histopathological analysis; assay type: organism-based; details: in vivo, po, 504 h, dose 12.5-25 mg/kg, time 21 day; how it was run: as §3
[23] = test system: MGC-803; test: Induction of apoptosis in human MGC-803 cells assessed as early apoptotic cells at 7.5 uM incubated for 48 hrs by Annexin V-FITC/PI staining based flow cytometric analysis (reference value: 2.5 %); assay type: functional
[24] = test system: MGC-803; test: Induction of apoptosis in human MGC-803 cells assessed as late apoptotic cells at 10 uM incubated for 48 hrs by Annexin V-FITC/PI staining based flow cytometric analysis (reference value: 0.5 %); assay type: functional
[25] = test system: MGC-803; test: Cell cycle arrest in human MGC-803 cells assessed as G2/M phase cells at 10 uM incubated for 24 hrs by RNase/PI staining based flow cytometric analysis (reference value: 15.11%); assay type: functional
[26] = test system: MGC-803; test: Cell cycle arrest in human MGC-803 cells assessed as S phase cells at 5 uM incubated for 24 hrs by RNase/PI staining based flow cytometric analysis (reference value: 27.1%); assay type: functional

- IC50 [12]: 2.68 µM
Compound: Cc1cc(N2CC[C@@H](C)[C@@H](N(C)c3ncnc4[nH]ccc34)C2)n2nc(SCc3ccc(C(F)(F)F)cc3)nc2n1
- IC50 [1]: 9.54 µM
- Activity [2]: Active
- Activity [3]: Non-Toxic
- Activity [4]: inactive
- Activity [5]: Active
- Activity [6]: 4.9%
- Activity [7]: 8.5%
- Activity [8]: Active
- Activity [9]: Active
- Activity [10]: 0.9%
- Activity [11]: Active
- Activity [13]: Active
- inhibition at 3 µM [14]: 73%
- viability at 7.5 µM [15]: 69.2%
- Activity [16]: 12.24%
- Activity [17]: 56.8%
- Activity [18]: Active
- Activity [19]: inactive
- Activity [20]: Non-Toxic
- Activity [21]: Dose-Dependent Effect
- Activity [22]: Non-Toxic
- Activity [23]: 8.8%
- Activity [24]: 77.2%
- Activity [25]: 12.82%
- Activity [26]: 30.04%
